# UBC13 inh: inhibitors of human UBC13 polyubiquitin chain formation; P61088; TR-FRET; inhibition, % at 20 µM; 0.47% of 330,000 active; AID 485273; in the data active = inhibition above about 45%, passing the limit was not always enough; inconclusive = no clear call, values can overlap the other calls
# Target sequence (P61088 whole entry, looked up): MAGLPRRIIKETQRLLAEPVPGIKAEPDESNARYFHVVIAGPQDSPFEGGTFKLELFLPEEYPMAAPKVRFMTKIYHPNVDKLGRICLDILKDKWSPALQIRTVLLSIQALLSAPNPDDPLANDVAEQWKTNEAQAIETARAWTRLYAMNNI
# SENP7 block: inhibitors of human SENP7 protease | 1.5% of 330,000 active | inhibition, % at 5 µM | AID 434973 | recombinant SENP7, Z-RLRGG-aminoluciferin luminescence, 40 min;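 active = inhibition above about 50% at the single test dose, limit read from the data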
# SENP8 block-1: blocks human SENP8 cleavage of Nedd8 substrate; recombinant SENP8, Nedd8 substrate fluorescence; inhibition, % at 20 µM; 0.64% of 360,000 active; in the data active = inhibition mostly above about 40%, no sharp cut-off; inactive = mostly below about 27%
# SENP8 block-2: blocks the human protease SENP8; Q96LD8; purified SENP8, Z-RLRGG-aminoluciferin cleavage, luminescence; inhibition, % at 10 µM; 1.2% of 330,000 active; in the data active = inhibition above about 50%
# SENP6 inh: blocks the human protease SENP6; Q9GZR1; Recombinant SENP6 catalytic domain, aminoluciferin luminescence; inhibition, % at 10 µM; 1.8% of 330,000 active; AID 2599;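 active = inhibition above about 50% at the single tested dose, limit read from the data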
# Target sequence (Q9GZR1 628-1112 limits assumed): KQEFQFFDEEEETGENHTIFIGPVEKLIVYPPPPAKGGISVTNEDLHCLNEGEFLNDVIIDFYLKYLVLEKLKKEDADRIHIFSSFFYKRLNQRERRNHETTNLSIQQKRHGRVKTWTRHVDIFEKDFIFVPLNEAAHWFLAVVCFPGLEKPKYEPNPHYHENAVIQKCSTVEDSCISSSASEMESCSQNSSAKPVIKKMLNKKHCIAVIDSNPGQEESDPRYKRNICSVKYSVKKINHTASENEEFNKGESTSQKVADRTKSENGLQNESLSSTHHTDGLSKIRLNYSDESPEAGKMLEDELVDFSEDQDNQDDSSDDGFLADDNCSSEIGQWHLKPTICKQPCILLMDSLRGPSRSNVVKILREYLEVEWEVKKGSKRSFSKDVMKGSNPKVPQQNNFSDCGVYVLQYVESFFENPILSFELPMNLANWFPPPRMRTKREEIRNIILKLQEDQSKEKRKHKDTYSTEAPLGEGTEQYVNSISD
# Apaf1 inhib: blocks human Apaf-1 apoptosome activity. O14727. reconstituted apoptosome caspase-3 activity, DEVD-Rh110 fluorescence. inhibition, % at 20 µM. 0.71% of 330,000 active; active = inhibition of at least 40% at 20 µM
#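 Material: cell-free apoptosome with Apaf-1, procaspase-3 and caspase-9; Buffer or medium: Hepes pH 7.5 with detergent and BSA; Reagent: cytochrome c trigger plus (Z-DEVD)2-Rh110 caspase-3 substrate; Times: compound with Apaf-1, dATP, procaspase-3 30 min, then 50 min reaction, room temperature; Technique: Rh110 fluorescence intensity.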
# Casp3 UBC13 ctr: caspase-3 inhibition (UBC13 counter-screen); inhibition, % at 20 µM; Recombinant caspase-3, Caspase-Glo 3/7 luminescence, 60 min; 4% of 1,400 active; shares compounds with UBC13 inh;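 active = mean inhibition across replicates above about 26%, limit read from the data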
# UBC13 confirm: human UBC13 polyubiquitin inhibition, confirmed. shares compounds with UBC13 inh. UBC13 polyubiquitination, TR-FRET, biochemical. inhibition, % at 10 µM. 68% of 1,400 active; in the data active = inhibition above about 45%; inconclusive = no clear call, values can overlap the other calls
# Numbers stand for hits; n = inactive; u = inconclusive; x = not tested or not shown. In the library only some 3% were active in any assay of this set; here they are far more common.
SMILES,UBC13 inh,SENP7 block,SENP8 block-1,SENP8 block-2,SENP6 inh,Apaf1 inhib,Casp3 UBC13 ctr,UBC13 confirm
Clc1ccccc1/C=C/c1ccnc2ccccc12,n,n,n,n,n,n,x,x
CC1CCCC(NS(=O)(=O)c2cccc3nsnc23)C1C (centres undefined),n,n,n,n,n,n,x,x
COc1ccc(CN(Cc2cccn2C)S(=O)(=O)c2cccc(C(F)(F)F)c2)cc1,n,n,n,n,n,n,x,x
COc1cccc(NC(=O)CN(C)C(=O)c2cccnc2Nc2cccc(C(F)(F)F)c2)c1,47,n,n,n,n,n,n,n
O=C(CCCCCn1c(=O)[nH]c2ccccc2c1=O)NCCCN1CCN(c2ccccc2F)CC1,63,n,n,n,n,n,n,53
Nc1nonc1-n1nnc(C(=O)N/N=C/c2ccccc2Br)c1CN1CCCC1,63,n,n,n,n,n,n,n
O=[N+]([O-])c1ccc2[nH]c(O)c(N=NC(=S)NCC3CCCO3)c2c1 (centres undefined),91,n,n,n,n,n,n,94
O=C(COC(=O)c1cc(Cl)ccc1O)NC(=O)NCc1ccccc1,50,n,n,n,n,n,n,u
COc1ccc(C)c2sc(=NC(=O)C(C)C)n(C)c12,n,n,n,n,n,n,x,x
Cc1ccc(NC(=O)CN(C)C(=O)c2cccnc2Nc2cccc(C(F)(F)F)c2)cc1,n,n,n,n,n,n,x,x
O=C(Nc1ccc(NC(=O)c2ccc(Cl)cc2Cl)cc1)c1ccc2c(c1)OCO2,n,n,n,n,n,n,x,x
Cc1ncc(S(=O)(=O)c2ccc(Cl)cc2)c(N)n1,45,n,n,n,n,n,n,49
CCCn1c(C)cc(C(=O)COC(=O)CN=C2NS(=O)(=O)c3ccccc32)c1C,n,n,n,n,n,n,x,x
O=C(Nc1ccc(Nc2ccccc2)cc1)c1ccc(Cl)cc1,n,n,n,n,n,n,x,x
O=C(NNC(=O)c1nn(-c2ccc(F)cc2)ccc1=O)c1ccccc1Cl,81,n,n,n,n,n,n,91
O=C(COC(=O)c1cc(Br)ccc1O)Nc1cccnc1Cl,47,n,n,n,n,n,n,u
O=C(CSc1nnc(CNC(=O)c2ccccc2F)o1)Nc1cccc(C(F)(F)F)c1,n,n,n,n,n,n,x,x
NCCCn1c(C(=O)c2cc(Cl)c(N)c(Cl)c2)c2ccc(C(F)(F)F)cc2[n+]1[O-],103.2,n,n,n,n,n,n,111.3
O=C(COC(=O)c1ccc([N+](=O)[O-])o1)NCCc1ccccc1,n,n,n,n,n,n,x,x
CCNC(=S)N=Nc1c(O)[nH]c2ccc(C(C)C)cc12,90,n,n,n,n,n,n,88
O=C(CCC(=O)N1CCCC1)Nc1ccc(Cl)c(Cl)c1,n,n,n,n,n,n,x,x
CCC(C)N(CCNC(=O)c1ccc2c(c1)NC(=O)c1ccccc1S2)C1CCCCC1 (centres undefined),52,n,n,n,n,n,n,70
CC(=O)c1cn(S(=O)(=O)c2ccccc2)c2ccccc12,91,n,n,n,n,n,n,88
CC(C)(C)c1ccc(/C=N/N2CCN(c3ccccn3)CC2)cc1,n,n,n,n,n,n,x,x
CC(C)=CCc1c2c(c3occ(-c4ccc(O)c(O)c4)c(=O)c3c1O)C=CC(C)(C)O2,x,x,n,x,x,x,x,x
SMILES,UBC13 inh,SENP7 block,SENP8 block-1,SENP8 block-2,SENP6 inh,Apaf1 inhib,Casp3 UBC13 ctr,UBC13 confirm
Cc1cc(Nc2ccc(Cl)cc2)nc(NCc2ccccc2)n1,71.7,n,n,n,n,n,n,84.0
C#CCOCCOCCOCCNc1nc(N2CCN(C(=O)CCCCCCCCCCNC(=O)[C@H](CO)n3cc(CCCSC)nn3)CC2)nc(N2CCN(C(=O)CCCCCCCCCCNC(=O)[C@H](CCCN=C(N)N)n3cc(C[C@@H](C)CC)nn3)CC2)n1,122,n,n,n,n,45,n,121
CCCC[C@@H](CNC)NC[C@H](NCCCCC1CCCCC1)C(C)C,66,n,n,n,n,n,n,45
Cc1ccccc1C(=O)N1CCN(c2ccc(NC(=S)NC(=O)c3cccs3)cc2)CC1,86.5,n,n,n,n,n,n,85.3
Cc1nc(NCc2ccco2)c2c(C)c(C)sc2n1,n,n,n,n,n,n,x,x
O=C1C=C(N2CCOCC2)c2cccc3cccc1c23,x,x,n,x,x,x,x,x
CC(C)(C)c1cc(C(=O)N/N=C/c2ccccn2)n[nH]1,62,n,n,n,n,n,n,n
CCOC(=O)c1sc(N2N=C(C)C(N=Nc3cccc(C)c3)C2=O)nc1C (centres undefined),n,n,n,n,n,n,x,x
COc1cc2c3nnc(-c4ccc(F)cc4)c-3cn(Cc3ccc(C)cc3)c2cc1OC,49,n,n,n,n,n,n,n
Cc1ccc2[nH]c(=O)c(NC(N)=S)nc2c1,71.0,n,n,n,n,n,n,84.8
Cc1cc2nc(Cl)c(Cl)nc2cc1C,47,n,n,n,n,n,n,n
CCCCCCSc1cc(-c2nc3cc(C)ccn3c2NC2CCCCC2)ccc1OC,50.8,n,n,n,n,n,n,n
O=C(CSc1nnc2ccccn12)Nc1ccc2c(c1)OCO2,n,n,n,n,n,n,x,x
COc1ccc(O)c(C(=O)c2cnn(C(=O)c3cccc(S(=O)(=O)N4CCOCC4)c3)c2)c1,n,n,n,n,n,n,x,x
CC1(C)Cc2c(sc(NC(=O)C(=O)N3CCCC3)c2C(=O)O)CO1,n,n,n,n,n,n,x,x
C#CCOCCOCCOCCNc1nc(N2CCOCC2)nc(N2CCN(C(=O)CCCCCCCCCCNC(=O)[C@@H]([C@H](C)CC)n3cc(CCCCCN)nn3)CC2)n1,70,n,n,n,n,n,n,64
Nc1sccc1C(=O)NCCN1CCOCC1,x,x,n,x,x,x,x,x
C[C@H](CO)N1C[C@H](C)[C@H](CN(C)S(=O)(=O)c2ccc(C#N)cc2)OCc2cnnn2CCCC1=O,x,x,n,x,x,x,x,x
Cc1cccc(-c2nc(C#N)c(NCC3CCCO3)o2)c1 (centres undefined),n,n,n,n,n,n,x,x
CCSc1ccccc1C(=O)N1CCN(Cc2ccc3c(c2)OCO3)CC1,99.1,n,n,n,n,n,n,n
Cc1ccc(SCC(=O)NCC2COc3ccccc3O2)cc1 (centres undefined),n,n,n,n,n,n,x,x
